Publication PMC11792500 (RSC Advances, 2025)
Where two headings read alike, the source gives them in different places.

Columns and labels:
HCT-116 (colon cancer) = test: MTT cytotoxicity assay, HCT-116 colon cancer cells; format: cell-based, human; conditions: read-out: IC50 against HCT-116
Outline: (§1)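 Cells (HCT116 or normal dermal fibroblasts) were obtained from ATCC, seeded per doubling time, and grown in RPMI at 37 °C, humidified 5% CO₂. After 48 h exposure to increasing test compound concentrations, MTT at 5 mg ml⁻¹ working concentration was added for 3 h in the dark, followed by DMSO solubilisation with shaking. OD was read at 570/630 nm, viability expressed as treated/untreated × 100, and IC50 ±SD reported from duplicate wells, ≥3 independent runs.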

A549 (lung cancer) = test: MTT cytotoxicity assay, A549 lung cancer cells; format: cell-based, human; conditions: for IC50: read-out: IC50 against A549; for lipophilic efficiency (LLE): from cytotoxicity IC50 at A549, DataWarrior
Outline: (§2)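 Cells from ATCC, seeded at densities set by doubling time and kept in RPMI at 37 °C, 5% CO₂. They were exposed to increasing concentrations for 48 h. MTT at 5 mg ml⁻¹ working concentration was added for 3 h in the dark, and crystals were dissolved in DMSO. […] LLE was estimated from these IC50 values and compound physicochemical properties.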

[1] = system: normal dermal fibroblast cells; test: MTT cytotoxicity assay, normal fibroblasts; format: cell-based; conditions: 48 h, read-out: IC50 against normal fibroblasts
Outline: as §1

T47-D (breast cancer) = test: MTT cytotoxicity assay, T47-D breast cancer cells; format: cell-based, human; conditions: for IC50: read-out: IC50 against T47-D, MTT, 48 h treatment, ±SD, n = 9; for lipophilic efficiency (LLE): from cytotoxicity IC50 at T47-D (printed H47-D), DataWarrior
Outline: as §2

A549 cell migration = test: Wound healing; format: cell-based, human; conditions: A549 cells, 24 h, control 0%; for inhibition of cell migration at IC50: compound at IC50 concentration; for inhibition of cell migration at Sub IC50: compound at sub-IC50 concentration
Outline: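 A549 cells were seeded at 35 000 per culture insert and grown 24 h. Proliferation was blocked with 10 μg ml⁻¹ mitomycin C for 2 h, then cells were washed three times. Cells were exposed to two test concentrations (full and sub-level) and the wound imaged at 0 and 24 h. Wound width was measured, and migration inhibition expressed against the untreated control (0%).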

EGFR kinase = EGFR kinase (Homo sapiens, UniProt P00533); test: EGFR kinase inhibition; format: biochemical; conditions: three independent replicates
Sequence of EGFR kinase (P00533 25-1210): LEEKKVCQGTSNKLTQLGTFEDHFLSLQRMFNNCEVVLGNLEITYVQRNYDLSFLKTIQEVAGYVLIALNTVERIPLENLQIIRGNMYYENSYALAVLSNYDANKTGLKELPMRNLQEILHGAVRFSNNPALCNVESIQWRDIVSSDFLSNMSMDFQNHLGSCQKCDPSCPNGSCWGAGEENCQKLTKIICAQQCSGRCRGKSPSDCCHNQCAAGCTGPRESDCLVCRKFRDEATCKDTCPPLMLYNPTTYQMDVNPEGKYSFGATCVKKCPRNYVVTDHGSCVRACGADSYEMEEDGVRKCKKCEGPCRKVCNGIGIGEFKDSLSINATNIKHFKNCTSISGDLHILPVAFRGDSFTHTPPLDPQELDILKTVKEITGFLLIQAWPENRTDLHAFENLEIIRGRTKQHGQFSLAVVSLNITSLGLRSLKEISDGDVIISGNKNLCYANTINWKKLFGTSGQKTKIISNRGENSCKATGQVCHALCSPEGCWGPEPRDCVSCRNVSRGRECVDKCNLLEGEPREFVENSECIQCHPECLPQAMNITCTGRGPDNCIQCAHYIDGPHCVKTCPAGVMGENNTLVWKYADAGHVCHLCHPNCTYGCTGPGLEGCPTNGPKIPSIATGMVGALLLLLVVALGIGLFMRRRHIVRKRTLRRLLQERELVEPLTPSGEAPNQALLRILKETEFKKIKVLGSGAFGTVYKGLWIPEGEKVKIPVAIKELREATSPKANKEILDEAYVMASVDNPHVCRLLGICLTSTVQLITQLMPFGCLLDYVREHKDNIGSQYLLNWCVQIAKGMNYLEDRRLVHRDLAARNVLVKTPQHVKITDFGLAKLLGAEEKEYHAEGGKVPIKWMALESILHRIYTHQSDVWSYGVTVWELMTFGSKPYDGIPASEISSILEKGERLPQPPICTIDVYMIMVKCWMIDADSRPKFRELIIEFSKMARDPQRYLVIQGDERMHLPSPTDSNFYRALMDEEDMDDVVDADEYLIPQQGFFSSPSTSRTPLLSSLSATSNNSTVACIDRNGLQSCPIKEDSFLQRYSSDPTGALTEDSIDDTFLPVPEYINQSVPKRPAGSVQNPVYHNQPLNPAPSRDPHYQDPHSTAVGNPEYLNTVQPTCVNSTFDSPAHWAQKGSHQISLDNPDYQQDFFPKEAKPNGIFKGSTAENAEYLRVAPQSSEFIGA

[2] = MTT, 48 h treatment, ±SD, n = 9

SMILES	IC50 (HCT-116 (colon cancer); Homo sapiens, HCT-116, 48 h) [µM]	IC50 (A549 (lung cancer); Homo sapiens, A549, 48 h) [µM]	IC50 [1] [µM]	further results
O=c1[nH]cc(F)c(=O)[nH]1 [5-FU, reference compound]	–	–	–	IC50 (HCT-116 (colon cancer); [2]): 11 ± 0.7 µM
C#CCOc1ccc(/C=N\NC(=O)c2ccccc2)cc1 [7a, (Z)-N′-(4-(prop-2-yn-1-yloxy)benzylidene)benzohydrazide]	237 ± 6	200 ± 4	> 500	–
C#CCOc1ccc(/C=N\Nc2ccc([N+](=O)[O-])cc2[N+](=O)[O-])cc1 [7c, (Z)-1-(2,4-dinitrophenyl)-2-(4-(prop-2-yn-1-yloxy)benzylidene)hydrazine]	209 ± 5	156 ± 4	> 500	–
C#CCOc1ccc(/C=N\NC(N)=S)cc1 [7d, (Z)-2-(4-(prop-2-yn-1-yloxy)benzylidene)hydrazine-1-carbothioamide]	261 ± 6	128 ± 5	> 500	–
O=C(Cn1cc(COc2ccc(/C=N/NC(=O)c3ccccc3)cc2)nn1)Nc1nc2ccccc2s1 [8a, (E)-N-(benzo[d]thiazol-2-yl)-2-(4-((4-((2-benzoylhydrazono)-methyl)phenoxy)methyl)-1H-1,2,3-triazol-1-yl)acetamide]	84 ± 3	18 ± 1	> 500	IC50 (T47-D (breast cancer)): 17 ± 1 µM; inhibition of cell migration at IC50 (A549 cell migration): 92.4%; inhibition of cell migration at Sub IC50 (A549 cell migration): 44.8%; % of EGFR inhibition (EGFR kinase): 98.5 ± 3.1%
Cc1ccc2nc(NC(=O)Cn3cc(COc4ccc(/C=N/NC(=O)c5ccccc5)cc4)nn3)sc2c1 [8b, (E)-2-(4-((4-((2-benzoylhydrazono)methyl)phenoxy)methyl)-1H-1,2,3-triazol-1-yl)-N-(6-methylbenzo[d]thiazol-2-yl)acetamide]	94 ± 1	21 ± 1	> 500	IC50 (T47-D (breast cancer)): 13 ± 1 µM; inhibition of cell migration at IC50 (A549 cell migration): 78.9%; inhibition of cell migration at Sub IC50 (A549 cell migration): 49.8%; % of EGFR inhibition (EGFR kinase): 96.8 ± 2.1%
CS(=O)(=O)c1ccc2nc(NC(=O)Cn3cc(COc4ccc(/C=N/NC(=O)c5ccccc5)cc4)nn3)sc2c1 [8c, (E)-2-(4-((4-((2-benzoylhydrazono)methyl)phenoxy)methyl)-1H-1,2,3-triazol-1-yl)-N-(6-(methylsulfonyl)benzo[d]thiazol-2-yl)acetamide]	48 ± 2	25 ± 1	> 500	lipophilic efficiency (LLE) (T47-D (breast cancer)): 1.93; lipophilic efficiency (LLE) (A549 (lung cancer)): 1.84; % of EGFR inhibition (EGFR kinase): 92.3 ± 3.1%
O=C(Cn1cc(COc2ccc(/C=N/NC(=O)c3ccncc3)cc2)nn1)Nc1nc2ccccc2s1 [8d, (E)-N-(benzo[d]thiazol-2-yl)-2-(4-((4-((2-isonicotinoylhydrazono)methyl)phenoxy)methyl)-1H-1,2,3-triazol-1-yl)acetamide]	100 ± 2	38 ± 2	> 500	–
Cc1ccc2nc(NC(=O)Cn3cc(COc4ccc(/C=N/NC(=O)c5ccncc5)cc4)nn3)sc2c1 [8e, (E)-2-(4-((4-((2-isonicotinoylhydrazono)methyl)phenoxy)methyl)-1H-1,2,3-triazol-1-yl)-N-(6-methylbenzo[d]thiazol-2-yl)acetamide]	207 ± 5	92 ± 2	> 500	–
CS(=O)(=O)c1ccc2nc(NC(=O)Cn3cc(COc4ccc(/C=N/NC(=O)c5ccncc5)cc4)nn3)sc2c1 [8f, (E)-2-(4-((4-((2-isonicotinoylhydrazono)methyl)phenoxy)methyl)-1H-1,2,3-triazol-1-yl)-N-(6-(methylsulfonyl)benzo[d]thiazol-2-yl)acetamide]	149 ± 3	38 ± 2	> 500	lipophilic efficiency (LLE) (T47-D (breast cancer)): 2.58; lipophilic efficiency (LLE) (A549 (lung cancer)): 2.66
O=C(Cn1cc(COc2ccc(/C=N\Nc3ccc([N+](=O)[O-])cc3[N+](=O)[O-])cc2)nn1)Nc1nc2ccccc2s1 [8g, (Z)-N-(benzo[d]thiazol-2-yl)-2-(4-((4-((2-(2,4-dinitrophenyl)hydrazono)methyl)phenoxy)methyl)-1H-1,2,3-triazol-1-yl)acetamide]	109 ± 3	103 ± 5	> 500	–
CS(=O)(=O)c1ccc2nc(NC(=O)Cn3cc(COc4ccc(/C=N\Nc5ccc([N+](=O)[O-])cc5[N+](=O)[O-])cc4)nn3)sc2c1 [8i, (Z)-2-(4-((4-((2-(2,4-dinitrophenyl)hydrazono)methyl)phenoxy)methyl)-1H-1,2,3-triazol-1-yl)-N-(6-(methylsulfonyl)benzo[d]thiazol-2-yl)acetamide]	162 ± 5	89 ± 4	> 500	lipophilic efficiency (LLE) (T47-D (breast cancer)): 1.52; lipophilic efficiency (LLE) (A549 (lung cancer)): 1.50
NC(=S)N/N=C\c1ccc(OCc2cn(CC(=O)Nc3nc4ccccc4s3)nn2)cc1 [8j, (Z)-N-(benzo[d]thiazol-2-yl)-2-(4-((4-((2-carbamothioylhydrazono)methyl)phenoxy)methyl)-1H-1,2,3-triazol-1-yl)acetamide]	190 ± 4	63 ± 2	> 500	lipophilic efficiency (LLE) (T47-D (breast cancer)): 1.81; lipophilic efficiency (LLE) (A549 (lung cancer)): 1.82
Cc1ccc2nc(NC(=O)Cn3cc(COc4ccc(/C=N\NC(N)=S)cc4)nn3)sc2c1 [8k, (Z)-2-(4-((4-((2-carbamothioylhydrazono)methyl)phenoxy)methyl)-1H-1,2,3-triazol-1-yl)-N-(6-methylbenzo[d]thiazol-2-yl)acetamide]	170 ± 7	138 ± 4	> 500	–
CS(=O)(=O)c1ccc2nc(NC(=O)Cn3cc(COc4ccc(/C=N\NC(N)=S)cc4)nn3)sc2c1 [8l, (Z)-2-(4-((4-((2-carbamothioylhydrazono)methyl)phenoxy)methyl)-1H-1,2,3-triazol-1-yl)-N-(6-(methylsulfonyl)benzo[d]thiazol-2-yl)acetamide]	180 ± 4	142 ± 3	> 500	–
N.N.[Cl][Pt][Cl] [Cisplatin, reference compound]	–	–	–	IC50 (A549 (lung cancer); [2]): 22 ± 1 µM
